Measured values: ChEMBL document CHEMBL3351917, “Structure-activity relationship study of 4EGI-1, small molecule eIF4E/eIF4G protein-protein interaction inhibitors” (Eur J Med Chem, 2014)
“And” between values parts separate entries of the source, which are not always exact repeats. Equal values may be shown once. The source made the active and inactive calls. No cut-off for these calls is given here.

System: not listed separately
Assay: Retention time of the compound in 30 to 100% ACN/Water/0.1%TFA by RP-HPLC analysis
Assay type: physicochemical
Conditions: buffer
Method in brief: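 Reverse-phase HPLC, 30 to 100% ACN/water/0.1% TFA gradient in 25 min; retention times and E/Z ratios determined on the reaction mixture.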

Row | SMILES | Retention_time [min] | Retention time [min]
1 | [N-]=[N+]=Nc1ccc(-c2csc(N/N=C(/Cc3ccccc3[N+](=O)[O-])C(=O)O)n2)cc1 | 13.435 | 
2 | O=C(O)/C(Cc1ccccc1[N+](=O)[O-])=N/Nc1nc(-c2ccc(Br)cc2)cs1 | 10 | 
3 | O=C(O)/C(Cc1ccccc1[N+](=O)[O-])=N\Nc1nc(-c2ccc(N3CCCC3)cc2)cs1 (mixture of isomers) | 8.828 | 
4 | O=C(O)/C(Cc1ccc(C(=O)O)cc1[N+](=O)[O-])=N/Nc1nc(-c2ccc(Cl)c(Cl)c2)cs1 | 11.814 | 
5 | O=C(O)/C(Cc1ccccc1[N+](=O)[O-])=N/Nc1nc(-c2ccc3ccccc3c2)cs1 | 11.72 | 
6 | [N-]=[N+]=Nc1ccc(-c2csc(N/N=C(\Cc3ccccc3[N+](=O)[O-])C(=O)O)n2)cc1 | 11.722 | 
7 | O=C(O)/C(Cc1ccccc1[N+](=O)[O-])=N\Nc1nc(-c2ccc(Br)cc2)cs1 | 12.48 | 

Now from value to compound:

Row | Retention_time [min] | Retention time [min] | SMILES
8 |  | 12.5 | O=C(O)/C(Cc1ccc(C(=O)O)cc1[N+](=O)[O-])=N\Nc1nc(-c2ccc(Cl)c(Cl)c2)cs1
9 | 5.328 |  | Nc1ccc(C/C(=N/Nc2nc(-c3ccc(Cl)c(Cl)c3)cs2)C(=O)O)cc1
10 | 15.09 |  | Nc1ccc(C/C(=N/Nc2nc(-c3ccc(Cl)c(Cl)c3)cs2)C(=O)O)cc1[N+](=O)[O-]
11 | 12.3 |  | Nc1ccc(C/C(=N\Nc2nc(-c3ccc(Cl)c(Cl)c3)cs2)C(=O)O)cc1[N+](=O)[O-]
12 | 15.542 |  | O=C(O)/C(Cc1ccc(Br)cc1[N+](=O)[O-])=N/Nc1nc(-c2ccc(Cl)c(Cl)c2)cs1

System: not listed separately
Assay: Retention time of the compound in 50 to 100% ACN/Water/0.1%TFA by RP-HPLC analysis
Assay type: physicochemical
Conditions: buffer
Method in brief: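 RP-HPLC run with a 50 to 100% ACN/water/0.1% TFA gradient over 25 min; retention times and isomer ratios taken from the reaction mixture.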

Row | SMILES | Retention_time [min]
13 | O=C(O)/C(Cc1ccccc1[N+](=O)[O-])=N\Nc1nc(-c2ccc(N3CCOCC3)cc2)cs1 | 12.32
14 | O=C(O)/C(Cc1ccccc1[N+](=O)[O-])=N/Nc1nc(-c2ccc(C3CCCCC3)cc2)cs1 | 12.013
15 | O=C(O)/C(Cc1ccccc1[N+](=O)[O-])=N/Nc1nc(-c2ccc(N3CCOCC3)cc2)cs1 | 15.082
16 | O=C(O)/C(Cc1ccccc1[N+](=O)[O-])=N/Nc1nc(-c2ccc3ccccc3c2)cs1 | 7.27
17 | O=C(O)/C(Cc1ccccc1[N+](=O)[O-])=N\Nc1nc(-c2ccc(-c3ccccc3)cc2)cs1 | 7.23
18 | O=C(O)/C(Cc1ccccc1[N+](=O)[O-])=N\Nc1nc(-c2ccc(C3CCCCC3)cc2)cs1 | 11.636
19 | O=C(O)/C(Cc1ccccc1[N+](=O)[O-])=N\Nc1nc(-c2ccc3ccccc3c2)cs1 | 5.899

More lines, now with the values ahead:

Row | Retention_time [min] | SMILES
20 | 7.92 | O=C(O)/C(Cc1ccc(F)cc1)=N\Nc1nc(-c2ccc(Cl)c(Cl)c2)cs1
21 | 10.56 | O=C(O)/C(Cc1ccccc1)=N\Nc1nc(-c2ccc(Cl)c(Cl)c2)cs1
22 | 7.47 | O=C(O)/C(Cc1ccc(F)cc1)=N/Nc1nc(-c2ccc(Cl)c(Cl)c2)cs1
23 | 14.28 | O=C(O)/C(Cc1ccc(O)cc1)=N/Nc1nc(-c2ccc(Cl)c(Cl)c2)cs1
24 | 5.62 | O=C(O)/C(Cc1ccc(C(=O)O)cc1)=N/Nc1nc(-c2ccc(Cl)c(Cl)c2)cs1
25 | 7.82 | O=C(O)/C(Cc1ccc(O)c([N+](=O)[O-])c1)=N\Nc1nc(-c2ccc(Cl)c(Cl)c2)cs1
26 | 15.54 | O=C(O)/C(Cc1ccc(F)c([N+](=O)[O-])c1)=N/Nc1nc(-c2ccc(Cl)c(Cl)c2)cs1
27 | 8.68 | O=C(O)/C(Cc1ccccc1[N+](=O)[O-])=N/Nc1nc(-c2ccc(Cl)c(Cl)c2)cs1
28 | 8.36 | O=C(O)/C(Cc1cccc([N+](=O)[O-])c1)=N\Nc1nc(-c2ccc(Cl)c(Cl)c2)cs1
29 | 10.59 | O=C(O)/C(Cc1ccc(C(F)(F)F)cc1)=N/Nc1nc(-c2ccc(Cl)c(Cl)c2)cs1
30 | 9.449 | O=C(O)/C(Cc1ccc(Cl)c([N+](=O)[O-])c1)=N\Nc1nc(-c2ccc(Cl)c(Cl)c2)cs1
31 | 8.13 | O=C(O)/C(Cc1ccc(C(=O)O)cc1)=N\Nc1nc(-c2ccc(Cl)c(Cl)c2)cs1
32 | 10.53 | O=C(O)/C(Cc1ccc(C(F)(F)F)cc1)=N\Nc1nc(-c2ccc(Cl)c(Cl)c2)cs1
33 | 8.4 | O=C(O)/C(Cc1ccc(F)c([N+](=O)[O-])c1)=N\Nc1nc(-c2ccc(Cl)c(Cl)c2)cs1
34 | 7.82 | O=C(O)/C(Cc1ccc(O)c([N+](=O)[O-])c1)=N/Nc1nc(-c2ccc(Cl)c(Cl)c2)cs1
35 | 7.19 | O=C(O)/C(Cc1cccc([N+](=O)[O-])c1)=N/Nc1nc(-c2ccc(Cl)c(Cl)c2)cs1
36 | 8.7 | O=C(O)/C(Cc1ccccc1)=N/Nc1nc(-c2ccc(Cl)c(Cl)c2)cs1
37 | 15.08 | Nc1ccc(C/C(=N/Nc2nc(-c3ccc(Cl)c(Cl)c3)cs2)C(=O)O)cc1[N+](=O)[O-]
38 | 13.69 | O=C(O)/C(Cc1ccccc1[N+](=O)[O-])=N\Nc1nc(-c2ccc(Cl)c(Cl)c2)cs1
39 | 14.28 | O=C(O)/C(Cc1ccc(O)cc1)=N\Nc1nc(-c2ccc(Cl)c(Cl)c2)cs1
40 | 9.437 | O=C(O)/C(Cc1ccc(Cl)c([N+](=O)[O-])c1)=N/Nc1nc(-c2ccc(Cl)c(Cl)c2)cs1
41 | 10.68 | COc1ccc(C/C(=N/Nc2nc(-c3ccc(Cl)c(Cl)c3)cs2)C(=O)O)cc1[N+](=O)[O-]
42 | 8.16 | O=C(O)/C(Cc1ccc([N+](=O)[O-])cc1)=N/Nc1nc(-c2ccc(Cl)c(Cl)c2)cs1
43 | 8.01 | O=C(O)/C(Cc1ccc([N+](=O)[O-])cc1)=N\Nc1nc(-c2ccc(Cl)c(Cl)c2)cs1
44 | 10.09 | O=C(O)/C(Cc1ccc(Cl)cc1)=N\Nc1nc(-c2ccc(Cl)c(Cl)c2)cs1
45 | 8.007 | COc1ccc(C/C(=N\Nc2nc(-c3ccc(Cl)c(Cl)c3)cs2)C(=O)O)cc1[N+](=O)[O-]

Target: T1, Eukaryotic translation initiation factor 4E (Homo sapiens, UniProt P06730)
T1 sequence (P06730 whole entry): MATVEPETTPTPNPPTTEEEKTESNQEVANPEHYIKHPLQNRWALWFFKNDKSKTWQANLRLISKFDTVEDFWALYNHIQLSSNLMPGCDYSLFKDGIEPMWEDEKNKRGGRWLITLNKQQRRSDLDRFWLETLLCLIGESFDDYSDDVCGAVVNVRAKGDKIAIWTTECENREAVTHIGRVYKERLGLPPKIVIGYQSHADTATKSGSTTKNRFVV
Assay: Binding affinity to human full length recombinant GST-tagged eIF4E expressed in Escherichia coli BL21(DE3) by intrinsic tryptophan fluorescence quenching method
Conditions: not given

Row | SMILES | Kd [µM]
46 | O=C(O)/C(Cc1ccccc1[N+](=O)[O-])=N\Nc1nc(-c2ccc(O)cc2)cs1 | 36.6
47 | Nc1ccc(C/C(=N/Nc2nc(-c3ccc(Cl)c(Cl)c3)cs2)C(=O)O)cc1[N+](=O)[O-] | 5.01

System: not listed separately
Assay: Retention time of the compound in 0 to 100% ACN/Water/0.1%TFA by RP-HPLC analysis
Assay type: physicochemical
Conditions: buffer
Method in brief: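 Reverse-phase HPLC, linear gradient 0 to 100% ACN/water/0.1% TFA over 25 min; isomer retention times and ratios measured in the reaction mixture.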

Row | SMILES | Retention_time [min]
48 | O=C(O)/C(Cc1ccccc1[N+](=O)[O-])=N\Nc1nc(-c2ccccc2)cs1 | 16.98
49 | O=C(O)/C(Cc1ccccc1[N+](=O)[O-])=N/Nc1nc(-c2ccccc2)cs1 | 15.8

Other lines, results leading:

Row | Retention_time [min] | SMILES
50 | 16.63 | O=C(O)/C(Cc1ccc(O)cc1)=N/Nc1nc(-c2ccc(Cl)c(Cl)c2)cs1
51 | 18.74 | O=C(O)/C(Cc1ccc(O)cc1)=N\Nc1nc(-c2ccc(Cl)c(Cl)c2)cs1

Target: T1, Eukaryotic translation initiation factor 4E
Assay: Inhibition of eIF4E/eIF4G interaction in human CRL2813 cells assessed as increase in eIF4E/BP1 complex at 30 uM after 6 hrs by Western blotting analysis relative to control
Assay type: cell-based
Conditions: not given
Method in brief: (§1)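 CRL-2813 melanoma cells incubated 6 h with 30 µM compound or DMSO vehicle, harvested, lysed by freeze-thaw; lysate bound to m7GTP-Sepharose 1 h at 4°C, beads washed, eluted with free m7GTP; retentate resolved by SDS-PAGE and immunoblotted for eIF4E, eIF4G (monoclonal) and 4E-BP1 (polyclonal). Blots quantified; mean of three independent pull-downs, error ±S.E.M.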

Row | SMILES | inhibition
52 | Nc1ccc(C/C(=N/Nc2nc(-c3ccc(Cl)c(Cl)c3)cs2)C(=O)O)cc1[N+](=O)[O-] | Active

Target: T1, Eukaryotic translation initiation factor 4E
Assay: Inhibition of eIF4E/eIF4G interaction in human CRL2813 cells assessed as reduction of eIF4E/eIF4G complex at 30 uM after 6 hrs by Western blotting analysis relative to control
Assay type: cell-based
Conditions: not given
Method in brief: as §1

Row | SMILES | inhibition
53 | Nc1ccc(C/C(=N/Nc2nc(-c3ccc(Cl)c(Cl)c3)cs2)C(=O)O)cc1[N+](=O)[O-] | Active

System: not listed separately
Assay: Retention time of the compound in 0 to 70% ACN/Water/0.1%TFA by RP-HPLC analysis
Assay type: physicochemical
Conditions: buffer

Row | SMILES | Retention_time
54 | Nc1ccc(-c2csc(N/N=C(\Cc3ccccc3[N+](=O)[O-])C(=O)O)n2)cc1 | 11.06 min
55 | Nc1ccc(-c2csc(N/N=C(/Cc3ccccc3[N+](=O)[O-])C(=O)O)n2)cc1 | 12.98 min
56 | O=C(O)/C(Cc1ccccc1[N+](=O)[O-])=N\Nc1nc(-c2ccc(O)cc2)cs1 | 16.47 min
57 | O=C(O)/C(Cc1ccccc1[N+](=O)[O-])=N/Nc1nc(-c2ccc(O)cc2)cs1 | 16.48 min
58 | O=C(O)/C(Cc1ccccc1[N+](=O)[O-])=N/Nc1nc(-c2ccc(C(=O)O)cc2)cs1 | 14.54 min
59 | O=C(O)/C(Cc1ccccc1[N+](=O)[O-])=N\Nc1nc(-c2ccc(C(=O)O)cc2)cs1 | 16.77 min
60 | O=C(O)/C(Cc1ccccc1[N+](=O)[O-])=N\Nc1nc(-c2ccccc2)cs1 | 12.958 min
61 | O=C(O)/C(Cc1ccccc1[N+](=O)[O-])=N/Nc1nc(-c2ccccc2)cs1 | 15.796 min and 16.484 min
